System: Fibroblast
Test: Multiplex assay against human fibroblast
Format: toxicity, cell-based
Procedure, shortened: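 Compound was added to live cells that had been stained at seeding with Hoechst33342, BioTracker Green Microtubule Cytoskeleton Dye, MitoTracker Red and Annexin V Alexa Fluor 680, and imaging followed on a CQ1 microscope at 37°C and 5% CO2. CellPathfinder machine-learning gating divided cells into Hoechst high-intensity objects or normal cells, normal cells into healthy, pyknosed or fragmented nuclei, and pyknosed cells into mitotic or apoptotic. Tubulin, mitochondrial-mass and membrane-permeability phenotypes are per cents of healthy-nucleus cells.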

[1] = 12 h, 1 µM, compound concentration 1 uM, replicate 1
[2] = 12 h, 1 µM, compound concentration 1 uM, replicate 2
[3] = 12 h, 10 µM, compound concentration 10 uM, replicate 1
[4] = 12 h, 10 µM, compound concentration 10 uM, replicate 2
[5] = 24 h, 1 µM, compound concentration 1 uM, replicate 1
[6] = 24 h, 1 µM, compound concentration 1 uM, replicate 2
[7] = 24 h, 10 µM, compound concentration 10 uM, replicate 1
[8] = 24 h, 10 µM, compound concentration 10 uM, replicate 2
[9] = 48 h, 1 µM, compound concentration 1 uM, replicate 1
[10] = 48 h, 1 µM, compound concentration 1 uM, replicate 2
[11] = 48 h, 10 µM, compound concentration 10 uM, replicate 1
[12] = 48 h, 10 µM, compound concentration 10 uM, replicate 2

CCn1c(=O)c(-c2ccc(-c3cncs3)cc2Cl)cc2cnc(Nc3ccc(N4CCN(C)CC4)cc3)nc21
Population Apoptotic (%) [1]: 53%
Population Fragmented Nuclei (%) [1]: 26%
Population Healthy Nuclei (%) [1]: 37%
Population Hoechst High Intensity Objects (%) [1]: 17%
Population Membrane Permeable-Phenotype (%) [1]: 15%
Population Mitochondria Different-Phenotype (%) [1]: 0%
Population Mitotic Cells (%) [1]: 46%
Population Normal (%) [1]: 82%
Population Pyknosed Nuclei (%) [1]: 35%
Population Tubulin-Different-Phenotype (%) [1]: 36%
Total Cell Count [1]: 108
Population Apoptotic (%) [2]: 75%
Population Fragmented Nuclei (%) [2]: 9%
Population Healthy Nuclei (%) [2]: 78%
Population Hoechst High Intensity Objects (%) [2]: 7%
Population Membrane Permeable-Phenotype (%) [2]: 3%
Population Mitochondria Different-Phenotype (%) [2]: 17%
Population Mitotic Cells (%) [2]: 25%
Population Normal (%) [2]: 92%
Population Pyknosed Nuclei (%) [2]: 11%
Population Tubulin-Different-Phenotype (%) [2]: 19%
Total Cell Count [2]: 76
Population Apoptotic (%) [3]: 58%
Population Fragmented Nuclei (%) [3]: 45%
Population Healthy Nuclei (%) [3]: 9%
Population Hoechst High Intensity Objects (%) [3]: 46%
Population Membrane Permeable-Phenotype (%) [3]: 41%
Population Mitochondria Different-Phenotype (%) [3]: 8%
Population Mitotic Cells (%) [3]: 41%
Population Normal (%) [3]: 53%
Population Pyknosed Nuclei (%) [3]: 44%
Population Tubulin-Different-Phenotype (%) [3]: 50%
Total Cell Count [3]: 230
Population Apoptotic (%) [4]: 11%
Population Fragmented Nuclei (%) [4]: 8%
Population Healthy Nuclei (%) [4]: 79%
Population Hoechst High Intensity Objects (%) [4]: 4%
Population Membrane Permeable-Phenotype (%) [4]: 5%
Population Mitochondria Different-Phenotype (%) [4]: 29%
Population Mitotic Cells (%) [4]: 88%
Population Normal (%) [4]: 96%
Population Pyknosed Nuclei (%) [4]: 12%
Population Tubulin-Different-Phenotype (%) [4]: 15%
Total Cell Count [4]: 77
Population Apoptotic (%) [5]: 58%
Population Fragmented Nuclei (%) [5]: 26%
Population Healthy Nuclei (%) [5]: 47%
Population Hoechst High Intensity Objects (%) [5]: 16%
Population Membrane Permeable-Phenotype (%) [5]: 31%
Population Mitochondria Different-Phenotype (%) [5]: 0%
Population Mitotic Cells (%) [5]: 41%
Population Normal (%) [5]: 83%
Population Pyknosed Nuclei (%) [5]: 25%
Population Tubulin-Different-Phenotype (%) [5]: 40%
Total Cell Count [5]: 111
Population Apoptotic (%) [6]: 46%
Population Fragmented Nuclei (%) [6]: 15%
Population Healthy Nuclei (%) [6]: 68%
Population Hoechst High Intensity Objects (%) [6]: 4%
Population Membrane Permeable-Phenotype (%) [6]: 1%
Population Mitochondria Different-Phenotype (%) [6]: 5%
Population Mitotic Cells (%) [6]: 53%
Population Normal (%) [6]: 95%
Population Pyknosed Nuclei (%) [6]: 16%
Population Tubulin-Different-Phenotype (%) [6]: 20%
Total Cell Count [6]: 74
Population Apoptotic (%) [7]: 85%
Population Fragmented Nuclei (%) [7]: 44%
Population Healthy Nuclei (%) [7]: 6%
Population Hoechst High Intensity Objects (%) [7]: 53%
Population Membrane Permeable-Phenotype (%) [7]: 22%
Population Mitochondria Different-Phenotype (%) [7]: 0%
Population Mitotic Cells (%) [7]: 15%
Population Normal (%) [7]: 46%
Population Pyknosed Nuclei (%) [7]: 48%
Population Tubulin-Different-Phenotype (%) [7]: 27%
Total Cell Count [7]: 615
Population Apoptotic (%) [8]: 27%
Population Fragmented Nuclei (%) [8]: 14%
Population Healthy Nuclei (%) [8]: 71%
Population Hoechst High Intensity Objects (%) [8]: 3%
Population Membrane Permeable-Phenotype (%) [8]: 7%
Population Mitochondria Different-Phenotype (%) [8]: 23%
Population Mitotic Cells (%) [8]: 72%
Population Normal (%) [8]: 96%
Population Pyknosed Nuclei (%) [8]: 14%
Population Tubulin-Different-Phenotype (%) [8]: 8%
Total Cell Count [8]: 83
Population Apoptotic (%) [9]: 52%
Population Fragmented Nuclei (%) [9]: 36%
Population Healthy Nuclei (%) [9]: 39%
Population Hoechst High Intensity Objects (%) [9]: 10%
Population Membrane Permeable-Phenotype (%) [9]: 35%
Population Mitochondria Different-Phenotype (%) [9]: 2%
Population Mitotic Cells (%) [9]: 47%
Population Normal (%) [9]: 89%
Population Pyknosed Nuclei (%) [9]: 24%
Population Tubulin-Different-Phenotype (%) [9]: 32%
Total Cell Count [9]: 105
Population Apoptotic (%) [10]: 0%
Population Fragmented Nuclei (%) [10]: 24%
Population Healthy Nuclei (%) [10]: 75%
Population Membrane Permeable-Phenotype (%) [10]: 5%
Population Mitochondria Different-Phenotype (%) [10]: 6%
Population Mitotic Cells (%) [10]: 0%
Population Pyknosed Nuclei (%) [10]: 0%
Population Tubulin-Different-Phenotype (%) [10]: 20%
Total Cell Count [10]: 88
Population Apoptotic (%) [11]: 92%
Population Fragmented Nuclei (%) [11]: 44%
Population Healthy Nuclei (%) [11]: 5%
Population Hoechst High Intensity Objects (%) [11]: 59%
Population Membrane Permeable-Phenotype (%) [11]: 24%
Population Mitochondria Different-Phenotype (%) [11]: 0%
Population Mitotic Cells (%) [11]: 7%
Population Normal (%) [11]: 40%
Population Pyknosed Nuclei (%) [11]: 50%
Population Tubulin-Different-Phenotype (%) [11]: 10%
Total Cell Count [11]: 1270
Population Apoptotic (%) [12]: 100%
Population Fragmented Nuclei (%) [12]: 43%
Population Healthy Nuclei (%) [12]: 55%
Population Hoechst High Intensity Objects (%) [12]: 11%
Population Membrane Permeable-Phenotype (%) [12]: 10%
Population Mitochondria Different-Phenotype (%) [12]: 4%
Population Mitotic Cells (%) [12]: 0%
Population Normal (%) [12]: 88%
Population Pyknosed Nuclei (%) [12]: 0%
Population Tubulin-Different-Phenotype (%) [12]: 52%
Total Cell Count [12]: 139
